# Data taken from ChEMBL document CHEMBL4627246, “Pyroglutamide-Based P2X7 Receptor Antagonists Targeting Inflammatory Bowel Disease” (J Med Chem, 2020).
# Activity calls are given as the source filed them. The rule behind the calls is not given here.
# Biological target: T1, P2X purinoceptor 7 (Homo sapiens) (UniProt Q99572)
# T1 sequence (whole entry): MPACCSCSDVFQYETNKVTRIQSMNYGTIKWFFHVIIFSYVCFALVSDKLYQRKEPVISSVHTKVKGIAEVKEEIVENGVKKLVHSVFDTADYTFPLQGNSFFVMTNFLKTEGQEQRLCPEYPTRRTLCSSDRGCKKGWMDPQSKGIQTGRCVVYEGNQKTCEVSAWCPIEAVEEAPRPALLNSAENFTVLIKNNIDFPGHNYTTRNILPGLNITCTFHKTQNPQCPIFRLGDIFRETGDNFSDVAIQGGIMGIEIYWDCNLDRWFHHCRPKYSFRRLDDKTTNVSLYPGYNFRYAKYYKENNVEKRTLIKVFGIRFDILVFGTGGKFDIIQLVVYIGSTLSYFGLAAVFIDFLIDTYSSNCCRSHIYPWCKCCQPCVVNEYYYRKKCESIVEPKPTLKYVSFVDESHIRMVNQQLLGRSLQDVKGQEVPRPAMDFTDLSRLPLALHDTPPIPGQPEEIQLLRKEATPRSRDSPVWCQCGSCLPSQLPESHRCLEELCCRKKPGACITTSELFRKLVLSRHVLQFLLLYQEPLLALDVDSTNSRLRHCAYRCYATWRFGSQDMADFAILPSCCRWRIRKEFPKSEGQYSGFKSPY
# Assay: Inhibition of human P2X7 expressed in human HEK293 cells assessed as reduction in BzATP-stimulated TO-PRO-3 incorporation at 10 uM preincubated with compound and TO-PRO-3 for 15 mins prior to BzATP addition and measured after 1 hr by Fluo-3AM dye based flow cytometry relative to control
# Type: cell-based
# Method in brief: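 HEK-293 cells overexpressing human P2RX7 loaded with Fluo-3 AM, then incubated with TO-PRO-3 (large pore uptake) and propidium iodide (viability) plus compound (10⁻⁵ M single point) for 15 min before BzATP 100 µM. After 1 h, flow cytometry; percentage of Fluo-3/TO-PRO-3 double-positive cells calculated. Mean of n ≥ 2 with positive control.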
row,Compound,inhibition
1,O=C(NCc1ccc(Cl)cc1Cl)[C@@H]1CCC(=O)N1c1ccccc1,50%
2,COc1ccc(CN2C(=O)[C@@H]3C/C(=C\N(C)C)C(=O)N3C2N(C)C)c(OC)c1 (stereo partly drawn),0%
3,CN(C)C(=O)[C@@H]1CCC(=O)N1,inactive
4,O=C(NCc1ccc(Cl)cc1Cl)[C@@H]1CCC(=O)N1C(c1ccc(Cl)cc1)c1ccc(Cl)cc1,0%
5,COc1ccc(NC(=O)[C@@H]2C/C(=C\N(C)C)C(=O)N2)cc1,0%
6,C[n+]1ccccc1C(=O)NCc1ccc(Cl)cc1Cl.[I-],0%
7,CN(C)/C=C1\C[C@H]2C(=O)N(/C(=C/N(C)C)c3ccncc3)C(N(C)C)N2C1=O (stereo partly drawn),0%
8,O=C(NCc1ccc(Cl)cc1Cl)[C@@H]1CCC(=O)N1c1ccc(Cl)cc1,0%
9,O=C(NCCc1ccccc1)[C@@H]1CCC(=O)N1Cc1ccc(Cl)cc1Cl,0%
10,O=C1N[C@H](C(=O)NCc2ccc(Cl)cc2Cl)C/C1=N\O (stereo in doubt),52%
11,CN(Cc1ccccc1)C(=O)[C@@H]1CCC(=O)N1Cc1ccc(Cl)cc1Cl,0%
12,O=C(NCc1ccccc1Cl)[C@@H]1CCC(=O)N1Cc1ccc(Cl)cc1,0%
13,O=C(NCCc1ccc(Cl)cc1Cl)[C@@H]1CCC(=O)N1c1ccccc1,0%
14,COc1cc(CNC(=O)[C@@H]2CCC(=O)N2)cc(OC)c1OC,inactive
15,COc1ccc(CN2C(=O)CC[C@H]2C(=O)NCCc2ccccc2)cc1,0%
16,CN(C)/C=C1\C[C@H]2C(=O)N(Cc3ccc(Cl)cc3Cl)C(N(C)C)N2C1=O (stereo partly drawn),24%
17,O=C(NCc1ccc(Cl)cc1Cl)[C@@H]1CCC(=O)N1c1ccc(Cl)cc1Cl,0%
18,O=C(NCc1ccc(Cl)cc1Cl)[C@@H]1CCC(=O)N1Cc1ccccc1,100%
19,COc1ccc(N2C(=O)CC[C@H]2C(=O)NCc2ccc(Cl)cc2Cl)cc1,0%
20,COC(=O)[C@@H]1C/C(=C\NCc2ccc(Cl)cc2Cl)C(=O)N1C(=O)OC,99%
21,CCCCCCN1C(=O)[C@@H]2CCC(=O)N2C1N(C)C (stereo partly drawn),0%
22,O=C(NCc1ccc(Cl)cc1Cl)[C@@H]1CCC(=O)N1C(c1ccccc1)c1ccccc1,0%

# Tested on: not listed separately
# Assay: Metabolic stability in human hepatocytes
# Type: ADME, cell-based, Hepatocyte
row,Compound,Stability
1,O=C(NCc1ccc(Cl)cc1Cl)[C@@H]1CCC(=O)N1c1ccccc1,Unstable
